Shown are actives, neighbours in structure and some others; about 3% of the full set was active somewhere.
MPTP block: mitochondrial permeability transition pore inhibitors, primary screen, biochemical, isolated mouse mitochondria, absorbance. 360,000 compounds, 1.4% hits. inhibition, % at 10 µM. Ca2+ swelling absorbance, 30 min;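 active = inhibition of 50% or more, scaled per plate between neutral and stimulator controls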;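 note: 0% = DMSO wells given calcium and 100% = 1 mM EGTA wells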
UBC13 polyUb: UBC13 polyubiquitin chain formation inhibitors, primary screen, biochemical, TR-FRET, uHTS; 330,000 compounds, 0.47% hits; inhibition, % at 20 µM; Ubiquitin-conjugating enzyme E2 N (Homo sapiens), P61088; in the data active = inhibition above about 45%, passing the limit was not always enough
Target sequence (P61088 whole entry, looked up): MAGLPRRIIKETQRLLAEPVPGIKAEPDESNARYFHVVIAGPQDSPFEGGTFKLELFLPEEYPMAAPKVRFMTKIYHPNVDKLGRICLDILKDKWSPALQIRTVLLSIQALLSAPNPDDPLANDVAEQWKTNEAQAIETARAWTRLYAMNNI
Apaf1 inhib: inhibitors of human Apaf-1 apoptosome, primary screen, biochemical, DEVD-Rh110 fluorescence, uHTS. Apoptotic protease-activating factor 1 (Homo sapiens), O14727. reconstituted apoptosome caspase-3 activity. inhibition, % at 20 µM. 330,000 compounds, 0.71% hits. AID 489030, 2010; active = inhibition of at least 40% at 20 µM;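 note: plate controls were DMSO wells for no effect and DEVD-CHO caspase inhibitor wells for full effect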
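Assay system – apoptosome proteins · Medium – Hepes buffer, pH 7.5 · Also added – cytochrome c with DEVD-Rh110 · Timing – 30 min compound preincubation, 50 min activation, room temperature · Detection – Rh110 fluorescence, excitation 480 nm, emission 540 nm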
hiPSC survival: enhancers of single-cell hiPSC survival, primary screen, ATPlite luminescence; survival enhancement, % at 20 µM; 100% = ROCK inhibitor wells, 0% = DMSO; 360,000 compounds, 0.044% hits; in the data active = survival enhancement above about 18%;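 note: cells exposed to compounds for 16 hours before the ATP read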
Exocytosis inh: LAMP-1 surface exposure blockers, TALL-104 cells – cell-based, flow cytometry, MLPCN library, primary screen. TALL-104 LAMP-1 surface exposure; cells stimulated with thapsigargin and PMA. inhibition, % at 10 µM. 360,000 compounds, 0.66% hits. AID 651702, 2012;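 active = inhibition above about 55%, limit read from the data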
MIN6 prolif: inducers of MIN6 beta-cell proliferation, primary screen, ATP luminescence, uHTS; 330,000 compounds, 0.29% hits; proliferation, % at 10 µM; MIN6 cells proliferation, ATPlite luminescence, 48 h; cells starved in 0.2% serum; 100% = growth in 10% serum; AID 2380, 2010;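 active = compounds whose signal lies at least 3.5 SD above the mean of all wells on their plate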;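 note: 0% = DMSO-treated cells in low-serum medium and 100% = 10% serum control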
MPTP counter: fluorescence retest of MPTP screen hits in isolated mitochondria, single concentration | shares compounds with MPTP block | membrane potential, Rhodamine 123 fluorescence | inhibition, % at 10 µM | 5,000 compounds, 78% hits; in the data active = inhibition above about 22%;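 note: 0% = DMSO vehicle and 100% = positive control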
MPTP abs DR: mitochondrial permeability transition pore inhibitors, dose response, biochemical, absorbance, uHTS hits; shares compounds with MPTP block; isolated mitochondria swelling; IC50, µM; 780 compounds, 58% hits; AID 651561, 2012; in the data active = IC50 below about 20 µM
MPTP cs DR: fluorescent counter-screen in isolated mitochondria, dose response, counter-screen for MPTP inhibitor project, biochemical, fluorescence, uHTS hits | shares compounds with MPTP block | isolated mitochondria counterscreen, fluorescence read-out | IC50, µM | 780 compounds, 49% hits; in the data active = IC50 below about 80 µM
Numbers without * were called inactive; ? = inconclusive; nt = no result given.

SMILES | MPTP block | UBC13 polyUb | Apaf1 inhib | hiPSC survival | Exocytosis inh | MIN6 prolif | MPTP counter | others
CCc1cc(Cn2nc(-c3ccccc3)cc2C(=O)NCC2CC2)on1 | -1 | -1 | 4 | -1 | -1 | -4 | nt
CN(C)CCCOc1nn(Cc2ccccc2)c2ccccc12 | 75* | 4 | -3 | 0 | -1 | -2 | -4
NC1=NC[C@@H](Cc2ccc(O)cc2)N1CCc1cccc(F)c1 | 2 | 8 | 0 | 3 | -6 | 2 | nt
CC(C)Cc1ccc(C(C)C(=O)Nc2cccnc2)cc1 (stereo not drawn) | 85* | 1 | -3 | -1 | -2 | -4 | 79*
CC1CN(C(=O)c2ccccc2NS(=O)(=O)c2ccc(Cl)cc2)CC(C)O1 (stereo not drawn) | 0 | -1 | 0 | -4 | -5 | -2 | nt
Cc1sc2ncnc(NCc3ccco3)c2c1C | 3 | 21 | 0 | 2 | 1 | -4 | nt
O=C(NCc1ccc(C(F)(F)F)cc1)c1ccc(-c2ccc(F)c(F)c2)c2ccoc12 | 2 | nt | nt | -2 | 0 | nt | nt
N#C/C(=C(/O)C(Cl)c1ccccc1)c1nc2ccccc2s1 (stereo not drawn) | 55* | -3 | 2 | -3 | 2 | -2 | 74*
C/C(=N\NC(=O)c1cccc(Cl)c1)C1C(=O)c2ccccc2C1=O | 89* | -26 | 12 | -1 | 2 | -6 | 85*
CCc1cccc(NC(=O)Nc2ccc3c(c2)OCO3)c1 | 59* | 0 | 10 | -2 | -5 | -3 | 76*
CCOC(=O)c1c(NC(=O)CSc2nnc(-c3ccccc3C)n2C)sc(C(C)=O)c1C | 84* | -29 | 23 | 0 | 2 | -5 | 67*
CNCCC1Sc2ccccc2Oc2ccccc21 (stereo not drawn) | 61* | 8 | -3 | -1 | ? | -4 | -6 | MPTP abs DR=10*;MPTP cs DR=>80
O=C(COc1ccc([N+](=O)[O-])cc1)Nc1cccnc1 | -2 | -11 | -9 | 0 | -1 | -3 | nt
Cc1onc(-c2ccccc2)c1C(=O)OCC(=O)Nc1ccc(OC(F)(F)F)cc1 | 86* | 9 | 11 | 0 | -4 | -8 | 91*
O=[N+]([O-])c1ccc(/C=N/Nc2ccc3ccccc3c2)o1 | 79* | -136 | 3 | -3 | -4 | -4 | 32*
CCCCOc1ccc(CSc2nc(C)[nH]c2[N+](=O)[O-])cc1[N+](=O)[O-] | 56* | -13 | -20 | 1 | -2 | -4 | 75*
Cc1c(NC(=O)c2cc3c(s2)-c2ccccc2OC3)cccc1[N+](=O)[O-] | 64* | -1 | 19 | 2 | 20 | -5 | 77*
Clc1cccc(Cl)c1CON/C=N/c1ncnc2sccc12 | 69* | -3 | 18 | 5 | -2 | 0 | 41*
CCN(CC)c1ccc(/C=N/N=C(c2ccccc2)c2ccccc2)c(O)c1 | 5 | -5 | -5 | -1 | 10 | -4 | nt
CN(C)c1ccc(NC(=O)c2cn(-c3ccccc3)nc2-c2cccs2)cc1 | 1 | -3 | 14 | -2 | 1 | -4 | nt
Cc1ccc(NC(=O)c2cc(-c3cccc(O)c3)on2)cc1C | 105* | 11 | 14 | 0 | -3 | -4 | 20*
O=C(NCc1ccc(Cl)cc1)c1n[nH]c([N+](=O)[O-])c1Cl | 76* | -3 | -11 | 3 | 4 | -1 | 91*
O=C(/C(Br)=C/Nc1cc(Cl)ccc1Cl)C(F)(F)F | 96* | -2 | -3 | 0 | -4 | 0 | 93*
Cc1ccc(NC(=O)CC(=O)c2ccc([N+](=O)[O-])cc2)cc1S(=O)(=O)Nc1cccc(Cl)c1 | 80* | -19 | 13 | -2 | 3 | -6 | 55*
COc1ccc(CC2(CO)CCN(CC3=Cc4cc(Cl)ccc4OC3)CC2)cc1 | 97* | 6 | 30 | 2 | 20 | -6 | 107*
SMILES | MPTP block | UBC13 polyUb | Apaf1 inhib | hiPSC survival | Exocytosis inh | MIN6 prolif | MPTP counter | others
Fc1cccc(Cc2c(-c3ccc(Cl)cc3)nc3c(Cl)cc(C(F)(F)F)cn23)c1 | 2 | nt | nt | -1 | -7 | nt | nt
C[C@@H]1CN([C@H](C)CO)C(=O)CCCn2nncc2CO[C@@H]1CN(C)S(=O)(=O)c1cccs1 | -1 | nt | nt | 1 | 5 | nt | nt
Nc1nonc1N/N=C\c1ccccc1 | 6 | 4 | -9 | 0 | 1 | 0 | nt
c1cc2c3c(cccc3c1)NC1(CCCC1)N2 | 0 | nt | nt | -2 | 1 | nt | nt
CCN1C(=O)CSC1=NC1C2CC3CC(C2)CC1C3 (stereo not drawn) | 77* | -2 | 8 | -4 | -2 | -3 | -4 | MPTP abs DR=8.1*;MPTP cs DR=36*
Cc1ccc(OCc2cc(C(=O)N3CCCCCCC3)no2)cc1C | 0 | 8 | 3 | 0 | 1 | -5 | nt
COCCN1C(=O)COc2ccccc2C1C(=O)NC(C)(C)C (stereo not drawn) | 0 | nt | nt | -1 | -7 | nt | nt
O=C1CSC(=S)N1/N=C/c1cc(Br)c(O)c(Br)c1 | 83* | nt | nt | 1 | 6 | nt | 66*
O=C(NCCCc1ccccc1)Nc1cccc(Cl)c1 | 70* | 16 | 2 | -3 | -2 | -1 | 95*
CN(C)S(=O)(=O)Oc1cccc(C(=O)Nc2ccc(Cl)c(Cl)c2)c1 | 96* | -2 | -40 | -3 | 0 | -6 | 91*
CCSc1nsc(NC(=O)Nc2cccc(OC)c2)n1 | 84* | 9 | 10 | -1 | 2 | -5 | 85*
COc1ccc(O)c(C2(O)C(=O)c3ccccc3C2=O)c1 | 1 | -2 | -11 | 0 | -1 | -1 | nt
C[C@@H]1CN([C@@H](C)CO)C(=O)c2cc(Br)cnc2O[C@H]1CN(C)C(=O)Nc1ccccc1 | 0 | nt | nt | 1 | -1 | nt | nt
COc1ccc(S(=O)(=O)N2CCCC2CNC(=O)C(=O)NCc2ccco2)cc1 (stereo not drawn) | 0 | 1 | 3 | 0 | 7 | -1 | nt

Screening data (PubChem BioAssay)
